# Reference: ChEMBL document CHEMBL5376016, “Synthesis of novel rapanone derivatives via organocatalytic reductive C-alkylation: biological evaluation of antioxidant properties, in vivo zebrafish embryo toxicity, and docking studies” (RSC Med Chem, 2024)
# What was measured:
# [1] = Acute toxicity in zebrafish embryo assessed as survival rate at 96 hrs post fertilization relative to control; design: species or system Danio rerio; concentration or dose not given beside the values; conditions: in vivo
# In short: (§1)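 Lethality endpoints were coagulation and absence of heartbeat, checked by inverted microscope. Survival was compared with untreated embryos across three independent experiments; mean ± SD, ANOVA.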
# [2] = Acute toxicity in zebrafish embryo assessed as morphological changes at upto 160 uM measured after 48 hrs post fertilization relative to control; design: species or system Danio rerio; conditions: in vivo
# In short: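 Wild-type Danio rerio embryos were exposed in milli-Q water with compound dissolved in DMSO (≤0.25 v/v final). Controls were milli-Q water and water with DMSO. Embryos were held at 26.8 ± 1 °C and scored by inverted microscope at 24–96 hpf, after exposure at 160 µM, for bent spine, yolk sac edema, pericardial edema, short tail and bent tail.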
# [3] = Acute toxicity in zebrafish embryo assessed as hatching rate at 20 to 160 uM measured after 48 hrs post fertilization relative to control; design: species or system Danio rerio; conditions: in vivo, dose 20-160 µM
# In short: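 Controls were water and water with 0.5% DMSO. Incubation at 26.8 ± 1 °C, 20 embryos per well. Hatching scored over 0–96 hpf under an inverted microscope. Triplicate, three independent experiments; mean ± SD; ANOVA.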
# [4] = Acute toxicity in zebrafish embryo assessed as survival rate at 20 uM measured after 96 hrs post fertilization relative to control; design: species or system Danio rerio; conditions: in vivo; in short: as §1
# [5] = Antioxidant activity assessed as DPPH radical scavenging activity after 30 mins by spectrophotometric analysis; format: functional
# In short: (§2)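 Ascorbic acid was the reference standard. For DPPH, 0.2 mM DPPH in methanol was kept in the dark, mixed with compound at 5–160 µM (DMSO stock), and incubated 30 min in the dark at room temperature, then A517 was read. %RSA = (Ac−As)/Ac×100. Triplicate runs; IC50 taken from the plot of % scavenging versus concentration.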
# [6] = Antioxidant activity assessed as ABTS radical scavenging activity after 6 mins by spectrophotometric analysis relative to control; format: functional; design: concentration or dose not given beside the values
# [7] = Acute toxicity in zebrafish embryo assessed as survival rate at 160 uM measured after 96 hrs post fertilization relative to control; design: species or system Danio rerio; conditions: in vivo; in short: as §1
# [8] = Antioxidant activity assessed as DPPH radical scavenging activity after 30 mins by spectrophotometric analysis relative to control; format: functional; design: concentration or dose not given beside the values; in short: as §2
# [9] = Antioxidant activity assessed as ABTS radical scavenging activity after 6 mins by spectrophotometric analysis; format: functional
Compound,survival at 96 h ([1]; read-out: Activity) [%],Activity [2],Activity [3] [%],"survival at 96 h, 20 µM [4] [%]",IC50 [5] [µM],Activity [6] [%],"survival at 96 h, 160 µM [7] [%]",Activity [8] [%],IC50 [9] [µM],survival at 96 h ([1]; read-out: Survival) [%]
CCCCCCCCCCCC1=C(O)C(=O)C(CC(C)C)=C(O)C1=O,70,Non-Toxic,75.66,52,2.48,80.2,70,80,–,–
O=C1O[C@H]([C@@H](O)CO)C(O)=C1O [ASCORBIC ACID],–,–,–,–,1.87,91.1,–,90.2,1.42,–
CCCCCCCCCCCC1=C(O)C(=O)C(Cc2ccc(Br)cc2)=C(O)C1=O,–,Non-Toxic,51.33,–,4.59,52.1,–,50.3,5.14,> 90
CCCCCCCCCCCC1=C(O)C(=O)C(Cc2cc(Cl)ccc2Cl)=C(O)C1=O,–,Non-Toxic,51.33,–,4.69,52.1,–,50.3,5.32,> 90
CCCCCCCCCCCC1=C(O)C(=O)C(CC)=C(O)C1=O,70,Non-Toxic,75.66,52,2.61,80.2,70,80,2.44,–
CCCCCCCCCCCC1=C(O)C(=O)C(Cc2ccc(Cl)c(Cl)c2)=C(O)C1=O,–,Non-Toxic,51.33,–,4.87,52.1,–,50.3,5.09,> 90
CCCCCCCCCCCC1=C(O)C(=O)C(Cc2cccc([N+](=O)[O-])c2)=C(O)C1=O,–,Non-Toxic,51.33,–,4.8,52.1,–,50.3,5.36,> 90
CCCCCCCCCCCC1=C(O)C(=O)C(Cc2ccccc2F)=C(O)C1=O,–,Non-Toxic,51.33,–,4.62,52.1,–,50.3,5.44,> 90
C#Cc1ccccc1CC1=C(O)C(=O)C(CCCCCCCCCCC)=C(O)C1=O,–,Non-Toxic,51.33,–,4.94,52.1,–,50.3,4.96,> 90
CCCCCCCCCCCC1=C(O)C(=O)C(Cc2c(Cl)cccc2Cl)=C(O)C1=O,–,Non-Toxic,51.33,–,4.87,52.1,–,50.3,5.21,> 90
CCCCCCCCCCCC1=C(O)C(=O)C(Cc2ccccc2[N+](=O)[O-])=C(O)C1=O,–,Non-Toxic,51.33,–,4.76,52.1,–,50.3,5.34,> 90
CCCCCCCCCCCC1=C(O)C(=O)C(Cc2ccc(C#N)cc2)=C(O)C1=O,–,Non-Toxic,51.33,–,4.58,52.1,–,50.3,5.15,> 90
CCCCCCCCCCCC1=C(O)C(=O)C(Cc2ccccc2Br)=C(O)C1=O,–,Non-Toxic,51.33,–,4.57,52.1,–,50.3,5.54,> 90
